Measurements: ChEMBL document CHEMBL2311268, “Targeting the binding function 3 (BF3) site of the androgen receptor through virtual screening. 2. development of 2-((2-phenoxyethyl) thio)-1H-benzimidazole derivatives” (J Med Chem, 2013)
The source made the active and inactive calls. No cut-off for these calls is given here.

Legend:
Androgen receptor [1] = target: T1, Androgen receptor (Homo sapiens, UniProt P10275); assay: Inhibition of BF3 site of androgen receptor in human LNCAP cells expressing ARR2PB after 3 days by eGFP transcriptional assay; format: cell-based
T1 sequence (P10275 whole entry): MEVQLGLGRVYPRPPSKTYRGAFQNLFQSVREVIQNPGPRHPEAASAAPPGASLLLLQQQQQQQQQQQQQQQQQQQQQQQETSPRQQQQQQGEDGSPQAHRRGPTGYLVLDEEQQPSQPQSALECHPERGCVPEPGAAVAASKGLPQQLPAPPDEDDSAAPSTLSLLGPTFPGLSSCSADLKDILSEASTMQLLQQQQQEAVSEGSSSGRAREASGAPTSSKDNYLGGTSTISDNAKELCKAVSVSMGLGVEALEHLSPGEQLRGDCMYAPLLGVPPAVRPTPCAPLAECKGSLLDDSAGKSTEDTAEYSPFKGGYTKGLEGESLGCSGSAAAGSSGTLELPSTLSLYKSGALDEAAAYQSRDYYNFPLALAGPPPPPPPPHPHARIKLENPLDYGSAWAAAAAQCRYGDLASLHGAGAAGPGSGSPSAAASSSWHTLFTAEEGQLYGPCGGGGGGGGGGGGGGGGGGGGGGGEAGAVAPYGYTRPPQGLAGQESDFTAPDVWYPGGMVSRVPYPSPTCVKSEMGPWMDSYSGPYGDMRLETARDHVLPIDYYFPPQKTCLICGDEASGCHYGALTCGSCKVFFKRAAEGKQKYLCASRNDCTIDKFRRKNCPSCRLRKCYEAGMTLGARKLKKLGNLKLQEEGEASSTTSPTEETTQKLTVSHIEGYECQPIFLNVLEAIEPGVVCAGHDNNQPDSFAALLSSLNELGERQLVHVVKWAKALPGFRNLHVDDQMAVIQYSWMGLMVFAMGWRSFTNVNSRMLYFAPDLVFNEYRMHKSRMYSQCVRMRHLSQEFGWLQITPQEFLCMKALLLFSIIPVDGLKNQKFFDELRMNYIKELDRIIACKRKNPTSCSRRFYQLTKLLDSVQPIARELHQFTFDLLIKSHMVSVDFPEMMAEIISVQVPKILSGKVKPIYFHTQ

[2] = target: T2, Estrogen receptor (Homo sapiens) (UniProt P03372); assay: Inhibition of estrogen receptor alpha in human MCF7 cells at 1 to 10 uM after 3 days by luciferase reporter gene assay; format: cell-based
T2 sequence (whole entry): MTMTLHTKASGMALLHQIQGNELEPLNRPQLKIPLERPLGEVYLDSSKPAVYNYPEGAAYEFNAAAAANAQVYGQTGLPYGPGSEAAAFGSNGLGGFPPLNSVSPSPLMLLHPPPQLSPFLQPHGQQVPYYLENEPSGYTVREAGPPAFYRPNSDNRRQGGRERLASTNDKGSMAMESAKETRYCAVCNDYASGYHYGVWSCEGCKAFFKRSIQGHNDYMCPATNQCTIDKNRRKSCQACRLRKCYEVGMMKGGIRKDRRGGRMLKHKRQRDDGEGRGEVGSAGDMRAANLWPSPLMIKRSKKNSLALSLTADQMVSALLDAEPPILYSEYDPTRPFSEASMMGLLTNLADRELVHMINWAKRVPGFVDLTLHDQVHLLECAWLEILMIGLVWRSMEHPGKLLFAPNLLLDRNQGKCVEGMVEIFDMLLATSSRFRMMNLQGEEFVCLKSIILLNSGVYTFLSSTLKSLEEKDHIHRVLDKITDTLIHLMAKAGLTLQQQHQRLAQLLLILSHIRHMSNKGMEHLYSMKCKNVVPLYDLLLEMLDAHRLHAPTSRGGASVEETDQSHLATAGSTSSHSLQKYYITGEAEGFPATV
How it was run: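 MCF-7 cells were kept 5 days in phenol-red-free RPMI 1640 with 10% CSS, then seeded. After 24 h they were transfected with a luciferase plasmid driven by a consensus estrogen response element. Next day they were treated with 1 nM E2 plus test compound (10 µM final) in 0.1% EtOH/0.1% DMSO. Cells were lysed 24 h later and luminescence read.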

PC-3 = assay: Cytotoxicity against AR independent human PC3 cells assessed as growth inhibition at 6 uM after 4 days; format: functional, cell-based
How it was run: (§1)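 Viability read after a 4-day incubation with compound at 6 µM in LNCaP, enzalutamide-resistant LNCaP-derived and AR-independent PC3 prostate cancer cells; data given as mean ± SEM.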

LNCaP [3] = assay: Cytotoxicity against enzalutamide-resistant human LNCAP cells assessed as growth inhibition at 6 uM after 4 days; format: functional, cell-based; how it was run: as §1
LNCaP [4] = assay: Cytotoxicity against human LNCAP cells assessed as growth inhibition at 6 uM after 4 days; format: functional, cell-based; how it was run: as §1
Androgen receptor [5] = target: T1, Androgen receptor; format: cell-based, LNCaP
Androgen receptor [6] = target: T1, Androgen receptor; assay: Inhibition of BF3 site of androgen receptor in human LNCAP cells expressing ARR2PB assessed as reduction in PSA level after 3 days; format: cell-based

| SMILES | IC50 (Androgen receptor [1]) [µM] | also measured |
| --- | --- | --- |
| OCCn1c(SCCOc2ccccc2)nc2ccccc21 | > 200 |  |
| O=S(=O)(CCOc1ccccc1)c1nc2ccccc2[nH]1 | > 200 |  |
| [O-][S+](CCOc1ccccc1)c1nc2ccccc2[nH]1 (stereo not drawn) | > 200 |  |
| c1ccc(OCCSc2cc3ccccc3[nH]2)cc1 | 5.4 |  |
| Clc1ccc(OCCSc2nc3ccccc3[nH]2)cc1 | 4 |  |
| NS(=O)(=O)c1cccc2cc(SCCOc3ccccc3)[nH]c12 | 1.5 | inhibition [2]: inactive; growth inhibition (GI) (PC-3): inactive; growth inhibition (GI) (LNCaP [3]): Active; growth inhibition (GI) (LNCaP [4]): Active; IC50 (Androgen receptor [5]): 6.4 µM; IC50 (Androgen receptor [6]): 1.6 µM |
| CCOc1cccc(OCCSc2nc3ccccc3n2CCOc2ccc(C)cc2)c1 | 22.8 |  |
| NS(=O)(=O)c1ccc(OCCSc2nc3ccccc3[nH]2)cc1 | 62 |  |
| c1ccc(OCCCc2nc3ccccc3[nH]2)cc1 | > 200 |  |
| O=C(O)CCn1c(SCCOc2ccccc2)nc2ccccc21 | > 200 |  |
| c1ccc(OCCCSc2nc3ccccc3[nH]2)cc1 | > 200 |  |
| Cc1ccccc1OCCSc1nc2ccccc2[nH]1 | 19 |  |
| CCn1c(SCCOc2ccccc2)nc2ccccc21 | 12 |  |
| Cc1cccc(OCCSc2nc3ccccc3n2CCOc2ccccc2)c1 | > 200 |  |
| Cc1cccc(C)c1OCCSc1nc2ccccc2[nH]1 | 2.7 | inhibition [2]: inactive; growth inhibition (GI) (PC-3): inactive; growth inhibition (GI) (LNCaP [3]): Active; growth inhibition (GI) (LNCaP [4]): Active; IC50 (Androgen receptor [5]): 6.8 µM; IC50 (Androgen receptor [6]): 1.9 µM |
| c1ccc(CCCSc2nc3ccccc3[nH]2)cc1 | 12 |  |
| c1ccc(OCCSc2nc3ccccc3o2)cc1 | > 200 |  |
| c1ccc(NCCSc2nc3ccccc3[nH]2)cc1 | > 200 |  |
| c1ccc(OCCSc2nc3ccccc3[nH]2)cc1 |  | inhibition [2]: inactive; growth inhibition (GI) (PC-3): inactive; growth inhibition (GI) (LNCaP [3]): inactive; growth inhibition (GI) (LNCaP [4]): inactive |
| Cc1cccc(OCCSc2nc3ccccc3[nH]2)c1 | 1.8 | inhibition [2]: inactive; growth inhibition (GI) (PC-3): inactive; growth inhibition (GI) (LNCaP [3]): Active; growth inhibition (GI) (LNCaP [4]): Active; IC50 (Androgen receptor [5]): 13 µM; IC50 (Androgen receptor [6]): 3.3 µM |
| c1ccc(OCCNc2nc3ccccc3[nH]2)cc1 | > 200 |  |
| Cc1cccc(OCCSc2nc3ccccc3n2CC(=O)N2CCOCC2)c1 | > 200 |  |
| C=CCn1c(SCCOc2ccccc2)nc2ccccc21 | > 200 |  |
| Clc1cccc(OCCSc2nc3ccccc3[nH]2)c1 | 5 |  |
| c1ccc(CCSc2nc3ccccc3[nH]2)cc1 | 7.4 |  |
| Cc1ccc(OCCSc2nc3ccccc3[nH]2)cc1 | 7 |  |
| Cc1cccc(OCCSc2nc3ccccc3n2C)c1 | 45 |  |

Second part, led by results:

| IC50 (Androgen receptor [1]) [µM] | SMILES | also measured |
| --- | --- | --- |
| > 200 | COC(=O)Cn1c(SCCOc2ccc(C)c(C)c2)nc2ccccc21 |  |
| > 200 | Cc1ccc(OCCSc2nc3ccccc3n2CCC(=O)O)cc1 |  |
| > 200 | CCN(CC)C(=O)Cn1c(SCCOc2cccc(C)c2)nc2ccccc21 |  |
| 35 | CCn1c(SCCOc2cccc(C)c2)nc2ccccc21 |  |
| 55 | CCOC(=O)Cn1c(SCCOc2cccc(CC)c2)nc2ccccc21 |  |
| > 200 | CCOC(=O)Cn1c(SCCOc2cc(C)cc(C)c2)nc2ccccc21 |  |
| > 200 | CCc1cccc(OCCSc2nc3ccccc3n2CCC(=O)O)c1 |  |
| 12.7 | COCCn1c(SCCOc2ccc(C)cc2)nc2ccccc21 |  |
| 32.9 | COC(=O)Cn1c(SCCOc2ccc(C)cc2)nc2ccccc21 |  |
| > 200 | Cc1cc(C)cc(OCCSc2nc3ccccc3n2CC(=O)O)c1 |  |
| > 200 | Cc1ccc(C)c(OCCSc2nc3ccccc3n2CC(=O)O)c1 |  |
| > 200 | Cc1cccc(OCCSc2nc3ccccc3n2CCC(=O)O)c1 |  |
| > 200 | Cc1ccc(OCCSc2nc3ccccc3n2CC(=O)O)cc1C |  |
| > 200 | Cc1cccc(OCCSc2nc3ccccc3n2CC(=O)O)c1 |  |
| 24.1 | COCCn1c(SCCOc2cccc(C)c2)nc2ccccc21 |  |
| 30.6 | Cc1ccc(OCCSc2nc3ccccc3n2CC(=O)OC(C)C)cc1C |  |
| 40.3 | CCOC(=O)Cn1c(SCCOc2ccc(C)c(C)c2)nc2ccccc21 |  |
| > 200 | CC(C)(C)c1cccc(OCCSc2nc3ccccc3n2CC(=O)O)c1 |  |
| > 200 | CCc1cccc(OCCSc2nc3ccccc3n2CC(=O)O)c1 |  |
| 14.1 | CCOC(=O)Cn1c(SCCOc2cccc(C)c2)nc2ccccc21 |  |
| > 200 | C=CCc1cccc(OCCSc2nc3ccccc3n2CC(=O)OC)c1 |  |
| 164 | Cc1ccc(OCCSc2nc3ccccc3n2CC(=O)O)cc1 |  |
| > 200 | CCc1cccc(OCCSc2nc3ccccc3n2CC(=O)OC)c1 |  |
| 13.7 | Cc1cccc(OCCSc2nc3ccccc3n2CC(=O)OC(C)C)c1 |  |
| 11.1 | Cc1ccc(OCCSc2nc3ccccc3n2CC(=O)OC(C)C)cc1 |  |
